# Results of several laboratories.
# Each line is one published result; the experiments were not run side by side.
# Organism: Clostridioides difficile
# Observed: microbial growth
SMILES,method,strain,time,MIC
Oc1ccc(Oc2ccc(-c3noc(-c4ccc(O)cc4)n3)cc2)cc1,broth dilution,ATCC43255,48 h,8 to 128 µg/mL
O=C(NCc1nc(-c2ccc(Br)cc2)c[nH]1)[C@H]1CSC(c2ccccn2)=N1,broth dilution,R20291,24 h,> 50 µg/mL
O=C(O)Cc1ccc(Oc2ccc(-c3noc(-c4ccc(O)cc4)n3)cc2)cc1,broth dilution,,48 h,50 µg/mL
N#Cc1ccc(Oc2ccc(-c3noc(-c4ccc(O)cc4)n3)cc2)cc1,broth dilution,ATCC43255,48 h,8 to 128 µg/mL
Cc1ncc([N+](=O)[O-])n1CCO,broth dilution,630,,> 0.5 µg/mL
Cl.NCCCc1ccc(Oc2ccc(-c3noc(-c4ccc(O)cc4)n3)cc2)cc1,broth dilution,,48 h,2 µg/mL
O=C(Nc1ncc([N+](=O)[O-])s1)C1CCCCC1,agar dilution,VPI10463,18 h,5.9 µM
O=C(NCc1nc(-c2ccc(Br)cc2)c[nH]1)Nc1nc2ccc(OC(F)(F)F)cc2s1,broth dilution,R20291,24 h,12.5 to 25 µg/mL
COCCNc1ccc(-c2nc(-c3ccc(Oc4ccccc4)cc3)no2)cc1,broth dilution,,48 h,8 µg/mL
Oc1cc(-c2nc(-c3ccc(Oc4ccc(C(F)(F)F)cc4)cc3)no2)cc(F)c1O,broth dilution,ATCC43255,48 h,128 µg/mL
